One may read the viability as a read-out of living cells in per cent, often relative to untreated cells. As a reminder, the inhibition is the drop in the measured response relative to a control, in per cent.

The values that follow come from PubChem BioAssay.

The nature of experiment [1]: Her2 expression decrease, cell viability multiplex – SKBR3 breast tumor cells, AlphaScreen, ATP viability, primary screen (AID 461;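 active means Her2 level under about 52% in both replicate screens, with viability over 70% of control, limit read from the data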;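 on Her2 level: lower value means less Her2 protein in the cells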;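 on viability: percent of carrier control wells set as 100% viability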). As to conditions: SKBR3 Her2 protein level, 18-24 h, measured here: SKBR3 viability, ATP luminescence, at 10 µM. In general terms: Bead proximity is the source of the signal in Alpha formats.
Experiment [2] deals with Receptor tyrosine-protein kinase erbB-2 (Homo sapiens) (UniProt P04626). The experiment is described as above. As to conditions: 18-24 h, at 10 µM, stronger effect = lower value.
The nature of experiment [3]: reduced viability of SK-BR-3 breast cancer cells – cell-based, 24 h, human, pilot screen (AID 572;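 active means viability at or below 10% of carrier control in both of two separate runs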;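 further: compound exposure lasted between 18 and 24 h rather than exactly 24 h; 100% = carrier-treated control wells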). The conditions noted are these: SK-BR-3 viability, CellTiter-Glo luminescence, at 10 µM, stronger effect = lower value.
The nature of experiment [4]: HUVEC growth inhibition – cell-based, human, primary screen (AID 575;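 active means viability at or below 30% in both replicate assays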;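 further: 100% = median of untreated cell wells with 0.1% DMSO on each plate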). The conditions noted are these: HUVEC proliferation, CellTiter-Glo luminescence, 72 h; at 10 µM; stronger effect = lower value. Put shortly:
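Timing: 72 h treatment at 37 °C; material: HUVEC primary cells; technique: CellTiter-Glo luminescence measuring cellular ATP; controls: vehicle and MePR control wells; measure: percent of median DMSO-control luminescence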
(ATP-based viability assays read luminescence as a measure of living cells.)

Experiment [5] in a line: H69AR cell proliferation blockers – human, duplicate replicates, primary screen (AID 580).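 Further: 100% = mean luminescence of untreated wells and 0% = no signal.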 The conditions noted are these: H69AR lung tumor cells viability, ATP luminescence, 72 h; at 10 µM; stronger effect = lower value.
The nature of experiment [6]: MRP1 drug-resistance reversers in H69AR cells – cell-based, doxorubicin co-treatment, pilot screen (AID 601;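 active means viability loss from added drug above about 55%, and viability with drug at most 40%, in both replicates, limit read from the data, passing the limit was not always enough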). The conditions noted are these: CellTiter-Glo, 72 h, at 10 µM; for differential viability (reversal): stronger effect = higher value.
Experiment [7] can be described thus: yeast transport mutant growth inhibition pilot in 384-well plates, post-Golgi transport modulator project (AID 636; in the data active means inhibition above about 31%). The conditions noted are these: absorbance 615 nm, about 18 h, stronger effect = higher value.
The nature of experiment [8]: growth suppression of yeast trafficking mutant, preliminary HTS, modulators of trafficking downstream of Golgi apparatus project, 1536-format plate, OD 615 nm (AID 637; in the data active means inhibition above about 30%). As to conditions: yeast transport mutant growth, absorbance 615 nm, 18 h; stronger effect = higher value.
The mark [9] stands for this setting: H69AR cells + 2 uM doxorubicin, measured here: viability with 2 uM doxorubicin, stronger effect = lower value.
Where [10] appears, read: H69AR cells, compound alone cytotoxicity.

The source made the active and inactive calls.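 How the source made its calls, unless noted: active means viability at or under a set limit in both replicates, limit being median viability minus 3 SD (cut at about 48% in these data, passing the limit was not always enough); inconclusive means at or under the limit in just one replicate; inactive means at or above the limit in both replicates.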

Receptor tyrosine-protein kinase erbB-2 (Homo sapiens), sequence (P04626 whole entry, looked up): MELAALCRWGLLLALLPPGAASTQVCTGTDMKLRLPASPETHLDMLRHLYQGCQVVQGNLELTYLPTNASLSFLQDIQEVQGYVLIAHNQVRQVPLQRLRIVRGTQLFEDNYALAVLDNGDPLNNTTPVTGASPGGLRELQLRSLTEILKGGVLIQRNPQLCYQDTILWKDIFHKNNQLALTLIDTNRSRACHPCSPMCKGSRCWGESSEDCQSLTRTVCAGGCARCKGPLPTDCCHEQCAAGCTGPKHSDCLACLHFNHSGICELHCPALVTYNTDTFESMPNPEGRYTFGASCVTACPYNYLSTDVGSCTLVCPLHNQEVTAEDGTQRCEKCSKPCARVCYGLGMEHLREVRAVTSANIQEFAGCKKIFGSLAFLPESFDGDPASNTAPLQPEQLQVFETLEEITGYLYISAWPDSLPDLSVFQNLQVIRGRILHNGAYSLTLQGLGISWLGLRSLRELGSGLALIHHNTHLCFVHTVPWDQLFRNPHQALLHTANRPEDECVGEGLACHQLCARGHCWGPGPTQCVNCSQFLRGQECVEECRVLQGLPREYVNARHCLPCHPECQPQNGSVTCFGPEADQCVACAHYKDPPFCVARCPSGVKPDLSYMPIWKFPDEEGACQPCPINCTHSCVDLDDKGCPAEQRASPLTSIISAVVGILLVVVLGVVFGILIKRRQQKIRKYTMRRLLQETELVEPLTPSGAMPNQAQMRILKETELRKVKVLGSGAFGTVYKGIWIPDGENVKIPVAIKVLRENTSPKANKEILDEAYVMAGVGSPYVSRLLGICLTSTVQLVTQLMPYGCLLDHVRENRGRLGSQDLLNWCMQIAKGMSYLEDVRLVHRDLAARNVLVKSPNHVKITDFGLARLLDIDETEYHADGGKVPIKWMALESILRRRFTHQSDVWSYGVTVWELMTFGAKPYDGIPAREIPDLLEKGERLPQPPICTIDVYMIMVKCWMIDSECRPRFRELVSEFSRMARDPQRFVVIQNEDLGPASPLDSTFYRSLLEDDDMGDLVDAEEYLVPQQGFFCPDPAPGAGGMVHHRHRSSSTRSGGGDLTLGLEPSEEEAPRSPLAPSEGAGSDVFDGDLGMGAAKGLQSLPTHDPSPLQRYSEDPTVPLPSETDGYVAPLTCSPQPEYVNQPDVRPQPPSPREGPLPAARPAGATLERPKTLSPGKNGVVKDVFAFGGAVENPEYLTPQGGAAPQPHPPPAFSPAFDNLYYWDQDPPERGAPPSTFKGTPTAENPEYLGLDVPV

Consider `O=C(c1ccccc1)c1coc2ccc(O)c(CN3CCOCC3)c12`, for which the viability is 78.5% in experiment [1]; 78.5% (inactive) in experiment [3]; 115% (inactive) in experiment [4]; 88.5% (inactive) in experiment [5]; 97.8% in experiment [6] (setting [9]); 88.5% in experiment [6] (setting [10]). Also, the Her2 level in experiment [2] was 75.5% (inactive). Moreover, the differential viability (reversal) in experiment [6] (H69AR cells + 2 uM doxorubicin) is -9.25% (inactive). Further, the values for the inhibition in experiment [7] and in experiment [8] were -3.42% (inactive) and 5.9% (inactive), respectively.

Turning to `O=C(Nc1cccnc1)c1ccc2c(c1)C(=O)N(Cc1cccnc1)C2=O`, the viability is 96.5% in experiment [1]; 96.5% (inactive) in experiment [3]; 103% (inactive) in experiment [4]; 102% (inactive) in experiment [5]; 94.7% in experiment [6] (setting [9]); 102% in experiment [6] (setting [10]). The Her2 level in experiment [2] is 99.5% (inactive). For the same compound, the differential viability (reversal) in experiment [6] (H69AR cells + 2 uM doxorubicin) is 7.77% (inactive). Further, the figures for the inhibition in experiment [7] and in experiment [8] were -2.93% (inactive) and -1.64% (inactive), respectively.

Consider `Cc1ccccc1N1C(N)=NC(N)=NC1(C)C`, for which the viability in experiment [1] is 107%; in experiment [3], 107% (inactive); in experiment [4], 98.3% (inactive); in experiment [5] it was 90.6% (inactive); in experiment [6] (setting [9]) it was 91.5%; in experiment [6] (setting [10]), 90.6%. For the same compound, the Her2 level in experiment [2] was 84% (inactive). In addition, the differential viability (reversal) in experiment [6] (H69AR cells + 2 uM doxorubicin) was -0.97% (inactive). Also, the values for the inhibition in experiment [7] and in experiment [8] were -3.9% (inactive) and -3.17% (inactive), respectively.

`Cc1ccc(NC(=O)C2CCCN2C(=O)Oc2ccccc2)cc1` (stereo not given): the viability in experiment [1] was 90.5%; in experiment [3] it was 90.5% (inactive); in experiment [4] it was 107% (inactive); in experiment [5] it was 91.5% (inactive); in experiment [6] (setting [9]) it was 91.9%; in experiment [6] (setting [10]), 91.5%. Also, the Her2 level in experiment [2] is 94.5% (inactive). The differential viability (reversal) in experiment [6] (H69AR cells + 2 uM doxorubicin) was -0.415% (inactive). Also, the values for the inhibition in experiment [7] and in experiment [8] were -6.4% (inactive) and -1.64% (inactive), respectively.

Turning to `O=C(OC1CCOC1=O)c1ccc2ccccc2n1` (stereo not given), the viability in experiment [1] is 98.5%; in experiment [3], 98.5% (inactive); in experiment [4] it was 101% (inactive); in experiment [5] it was 102% (inactive); in experiment [6] (setting [9]), 93.4%; in experiment [6] (setting [10]) it was 102%. For the same compound, in experiment [2], the Her2 level was 85% (inactive). In addition, in experiment [6] (H69AR cells + 2 uM doxorubicin), the differential viability (reversal) is 9.04% (inactive). The inhibition in experiment [7] was -6.93% (inactive); in experiment [8], 1.75% (inactive).

Take `CCC(=O)N(Cc1cc2c(C)ccc(C)c2[nH]c1=O)C1CCCCC1`: the viability is 86% in experiment [1]; 86% (inactive) in experiment [3]; 79.2% (inactive) in experiment [4]; 85.9% (inactive) in experiment [5]; 86.6% in experiment [6] (setting [9]); 85.9% in experiment [6] (setting [10]). Besides, the Her2 level in experiment [2] is 71.5% (inactive). Also, the differential viability (reversal) in experiment [6] (H69AR cells + 2 uM doxorubicin) is -0.72% (inactive). The inhibition in experiment [7] is -6.71% (inactive); in experiment [8], 0.32% (inactive).

Take `Cc1cnc(C(=O)Nc2ccc(-n3cnnn3)cc2)cn1`: the viability was 100% in experiment [1]; 100% (inactive) in experiment [3]; 101% (inactive) in experiment [4]; 105% (inactive) in experiment [5]; 88.9% in experiment [6] (setting [9]); 105% in experiment [6] (setting [10]). In experiment [2], the Her2 level is 98.5% (inactive). Further, the differential viability (reversal) in experiment [6] (H69AR cells + 2 uM doxorubicin) is 16.4% (inactive). The inhibition in experiment [7] is -4.93% (inactive); in experiment [8], -4.68% (inactive).

On to `COCCOC(=O)c1c(C)nc(SCC(=O)Nc2ccc(OC)cc2)c(C#N)c1-c1ccco1`, for which the viability in experiment [1] is 108%; in experiment [3], 108% (inactive); in experiment [4] it was 73.9% (inactive); in experiment [5], 91% (inactive); in experiment [6] (setting [9]), 76.3%; in experiment [6] (setting [10]), 91%. The Her2 level in experiment [2] was 87.5% (inactive). In addition, the differential viability (reversal) in experiment [6] (H69AR cells + 2 uM doxorubicin) was 14.7% (inactive). The figures for the inhibition in experiment [7] and in experiment [8] were -2.63% (inactive) and -5.97% (inactive), respectively.

For the compound `CN1C(=O)C(CC(=O)N2CCN(C(c3ccccc3)c3ccccc3)CC2)N(C)C1=O` (stereo not given), the viability is 90.5% in experiment [1]; 90.5% (inactive) in experiment [3]; 89.1% (inactive) in experiment [4]; 81.9% (inactive) in experiment [5]; 95.9% in experiment [6] (setting [9]); 81.9% in experiment [6] (setting [10]). The Her2 level in experiment [2] is 83% (inactive). For the same compound, the differential viability (reversal) in experiment [6] (H69AR cells + 2 uM doxorubicin) is -14% (inactive). The values for the inhibition in experiment [7] and in experiment [8] were 0.26% (inactive) and -3.67% (inactive), respectively.

As to `CSc1nc(N2CCOCC2)c2ccccc2n1`, the viability in experiment [1] is 110%; in experiment [3], 110% (inactive); in experiment [4], 93.7% (inactive); in experiment [5], 94.6% (inactive); in experiment [6] (setting [9]), 87%; in experiment [6] (setting [10]), 94.6%. In addition, in experiment [2], the Her2 level is 100% (inactive). In addition, the differential viability (reversal) in experiment [6] (H69AR cells + 2 uM doxorubicin) was 7.67% (inactive). The inhibition in experiment [7] was -2.27% (inactive); in experiment [8], -7.87% (inactive).

`CCOc1ccccc1Nc1ncnc2ccccc12`: the viability in experiment [1] is 101%; in experiment [3] it was 101% (inactive); in experiment [4], 78.4% (inactive); in experiment [5] it was 82% (inactive); in experiment [6] (setting [9]), 80%; in experiment [6] (setting [10]), 82%. Moreover, the Her2 level in experiment [2] was 81% (inactive). Moreover, the differential viability (reversal) in experiment [6] (H69AR cells + 2 uM doxorubicin) was 1.99% (inactive). Further, the inhibition in experiment [7] was -1.45% (inactive); in experiment [8] it was 0.18% (inactive).

Consider `COc1ccc(-c2noc(CN(C(=O)C(C)(C)C)C(C)C)n2)cc1`, for which the viability in experiment [1] is 96%; in experiment [3], 96% (inactive); in experiment [4] it was 102% (inactive); in experiment [5] it was 109% (inactive); in experiment [6] (setting [9]), 91.3%; in experiment [6] (setting [10]), 109%. Also, the Her2 level in experiment [2] is 102% (inactive). In experiment [6] (H69AR cells + 2 uM doxorubicin), the differential viability (reversal) is 17.6% (inactive). For the same compound, the inhibition was -4.61% (inactive) in experiment [7] and -6.83% (inactive) in experiment [8].

As to `COc1ccc(-c2cc3nc(C)c(CCC(=O)NCc4ccco4)c(C)n3n2)c(OC)c1`, the viability in experiment [1] is 103%; in experiment [3], 103% (inactive); in experiment [4] it was 92.1% (inactive); in experiment [5] it was 85.8% (inactive); in experiment [6] (setting [9]), 88.4%; in experiment [6] (setting [10]), 85.8%. The Her2 level in experiment [2] is 91% (inactive). Also, the differential viability (reversal) in experiment [6] (H69AR cells + 2 uM doxorubicin) was -2.58% (inactive). The values for the inhibition in experiment [7] and in experiment [8] were 0.53% (inactive) and 6.91% (inactive), respectively.

As to `O=C(CSc1ccc(Cl)cc1)OCc1nnc(-c2ccccc2)o1`, the viability in experiment [1] is 98%; in experiment [3], 98% (inactive); in experiment [4], 106% (inactive); in experiment [5], 109% (inactive); in experiment [6] (setting [9]), 79.5%; in experiment [6] (setting [10]), 109%. Further, in experiment [2], the Her2 level was 99% (inactive). Besides, the differential viability (reversal) in experiment [6] (H69AR cells + 2 uM doxorubicin) is 29.6% (inactive). Further, the inhibition is 0.53% (inactive) in experiment [7] and -0.91% (inactive) in experiment [8].

In the case of `O=C(Nc1ccccc1N1CCN(C(=O)c2ccc(Cl)cc2)CC1)c1cc2ccccc2o1`, the viability in experiment [1] was 69.5%; in experiment [3], 69.5% (inactive); in experiment [4], 67.8% (inactive); in experiment [5], 85.5% (inactive); in experiment [6] (setting [9]) it was 62.6%; in experiment [6] (setting [10]) it was 85.5%. For the same compound, the Her2 level in experiment [2] is 79.5% (inactive). Also, in experiment [6] (H69AR cells + 2 uM doxorubicin), the differential viability (reversal) was 22.9% (inactive). In addition, the inhibition in experiment [7] is 2.53% (inactive); in experiment [8], 0.81% (inactive).
